Numbering of substitutions follows the chain as printed.
Columns and labels:
Conditions in all cases: stereoisomer not certain
[1] = target: T1, OR8U1 (Homo sapiens) (UniProt Q8NH10)
T1 sequence (whole entry): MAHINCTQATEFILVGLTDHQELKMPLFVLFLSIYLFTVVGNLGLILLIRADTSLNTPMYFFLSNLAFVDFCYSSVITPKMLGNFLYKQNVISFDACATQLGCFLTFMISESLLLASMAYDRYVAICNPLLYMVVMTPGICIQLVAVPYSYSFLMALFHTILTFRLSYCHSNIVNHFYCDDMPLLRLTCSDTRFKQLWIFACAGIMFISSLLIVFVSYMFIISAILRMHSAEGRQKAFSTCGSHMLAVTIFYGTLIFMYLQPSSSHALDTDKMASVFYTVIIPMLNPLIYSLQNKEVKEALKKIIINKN
Summary of the method: (§1)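 Each receptor–molecule pair is labelled responsive or non-responsive (inactive) according to whether the original authors judged the measured signal statistically different from baseline. The data were taken from the main text and supplementary material of published papers and checked for typos and inconsistencies. Assay methods differed by source, with transient luciferase assays in mammalian cell lines being common.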

[2] = target: T2, OR8U3 (Homo sapiens) (UniProt Q8NH85)
T2 sequence (whole entry): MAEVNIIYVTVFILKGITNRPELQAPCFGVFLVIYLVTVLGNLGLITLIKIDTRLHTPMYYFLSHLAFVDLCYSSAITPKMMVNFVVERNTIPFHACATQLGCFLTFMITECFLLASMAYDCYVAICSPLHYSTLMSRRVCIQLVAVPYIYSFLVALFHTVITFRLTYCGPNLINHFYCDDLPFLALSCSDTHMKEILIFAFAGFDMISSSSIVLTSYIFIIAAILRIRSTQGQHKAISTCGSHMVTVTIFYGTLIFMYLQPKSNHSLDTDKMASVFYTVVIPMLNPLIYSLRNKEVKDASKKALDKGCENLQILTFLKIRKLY
Summary of the method: as §1

[3] = system: T3, OR8U8
T3 sequence (whole entry): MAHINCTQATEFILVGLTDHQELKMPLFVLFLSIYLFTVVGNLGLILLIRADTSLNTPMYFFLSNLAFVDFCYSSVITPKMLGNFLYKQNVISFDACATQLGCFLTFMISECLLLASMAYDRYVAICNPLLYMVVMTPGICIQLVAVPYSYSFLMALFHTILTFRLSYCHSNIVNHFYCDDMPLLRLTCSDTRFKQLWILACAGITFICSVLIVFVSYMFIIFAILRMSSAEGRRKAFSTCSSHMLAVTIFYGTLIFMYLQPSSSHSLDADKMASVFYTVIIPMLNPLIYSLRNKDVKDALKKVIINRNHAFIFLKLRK
Summary of the method: as §1

[4] = system: T4, OR8U8; remark: listed apart in the source
T4 sequence (whole entry): T3 sequence (whole entry) with H20R, C112S, R165C
Summary of the method: as §1

[5] = target: T5, OR8U9 (Homo sapiens) (UniProt P0C7N5)
T5 sequence (whole entry): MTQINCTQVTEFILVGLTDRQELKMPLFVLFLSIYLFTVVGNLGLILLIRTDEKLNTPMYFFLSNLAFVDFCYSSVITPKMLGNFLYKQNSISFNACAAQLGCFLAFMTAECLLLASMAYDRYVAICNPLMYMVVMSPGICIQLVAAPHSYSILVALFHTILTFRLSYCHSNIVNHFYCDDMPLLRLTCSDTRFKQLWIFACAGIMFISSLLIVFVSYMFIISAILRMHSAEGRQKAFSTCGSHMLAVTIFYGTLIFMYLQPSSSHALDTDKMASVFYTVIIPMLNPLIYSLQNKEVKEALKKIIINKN
Summary of the method: as §1

[6] = system: T6, OR8U9 T2A Q3H Q293R
T6 sequence (whole entry): T5 sequence (whole entry) with T2A, Q3H, Q293R
Summary of the method: as §1

[7] = system: T7, OR8U9
T7 sequence (whole entry): T5 sequence (whole entry) with Q293R
Summary of the method: as §1

[8] = target: T8, OR9A2 (Homo sapiens) (UniProt Q8NGT5)
T8 sequence (whole entry): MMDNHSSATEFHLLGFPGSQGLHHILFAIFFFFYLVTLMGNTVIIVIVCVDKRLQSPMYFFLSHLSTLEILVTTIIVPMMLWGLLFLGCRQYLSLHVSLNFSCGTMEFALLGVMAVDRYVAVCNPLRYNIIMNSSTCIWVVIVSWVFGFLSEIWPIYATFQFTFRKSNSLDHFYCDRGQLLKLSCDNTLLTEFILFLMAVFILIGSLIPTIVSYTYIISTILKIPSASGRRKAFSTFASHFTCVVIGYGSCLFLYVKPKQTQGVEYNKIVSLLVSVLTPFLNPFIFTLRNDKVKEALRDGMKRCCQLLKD
Summary of the method: as §1

[9] = system: T9, OR9A2 C304Y
T9 sequence (whole entry): T8 sequence (whole entry) with C304Y
Summary of the method: as §1

[10] = target: T10, OR9A4 (Homo sapiens) (UniProt Q8NGU2)
T10 sequence (whole entry): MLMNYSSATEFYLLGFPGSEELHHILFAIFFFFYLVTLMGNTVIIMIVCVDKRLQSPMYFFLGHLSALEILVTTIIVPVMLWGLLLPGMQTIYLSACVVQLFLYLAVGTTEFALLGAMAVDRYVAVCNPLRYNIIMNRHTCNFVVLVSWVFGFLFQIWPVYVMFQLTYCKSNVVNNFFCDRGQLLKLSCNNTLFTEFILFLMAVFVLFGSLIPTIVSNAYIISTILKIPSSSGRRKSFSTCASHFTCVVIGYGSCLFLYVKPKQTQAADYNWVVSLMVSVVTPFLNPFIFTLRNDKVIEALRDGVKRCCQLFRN
Summary of the method: as §1

[11] = target: T11, OR9G1 (Homo sapiens) (UniProt Q8NH87)
T11 sequence (whole entry): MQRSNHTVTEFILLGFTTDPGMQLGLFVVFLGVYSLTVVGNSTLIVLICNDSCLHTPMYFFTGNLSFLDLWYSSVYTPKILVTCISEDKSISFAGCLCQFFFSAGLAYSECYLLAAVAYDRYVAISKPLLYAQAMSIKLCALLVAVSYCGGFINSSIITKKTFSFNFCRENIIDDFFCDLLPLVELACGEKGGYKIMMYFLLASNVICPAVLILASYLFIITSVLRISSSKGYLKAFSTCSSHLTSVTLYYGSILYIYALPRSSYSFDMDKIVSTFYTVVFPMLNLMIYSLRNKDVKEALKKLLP
Summary of the method: as §1

[12] = target: T12, OR9G4 (Homo sapiens) (UniProt Q8NGQ1)
T12 sequence (whole entry): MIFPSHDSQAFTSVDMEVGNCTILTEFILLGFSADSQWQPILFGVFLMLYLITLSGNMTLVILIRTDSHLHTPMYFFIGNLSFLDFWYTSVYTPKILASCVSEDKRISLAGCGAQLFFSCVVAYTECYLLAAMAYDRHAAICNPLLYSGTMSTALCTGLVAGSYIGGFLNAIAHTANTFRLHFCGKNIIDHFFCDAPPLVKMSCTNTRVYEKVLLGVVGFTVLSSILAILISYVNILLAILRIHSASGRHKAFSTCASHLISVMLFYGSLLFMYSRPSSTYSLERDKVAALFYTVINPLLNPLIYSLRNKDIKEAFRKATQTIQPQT
Summary of the method: as §1

[13] = system: T13, OR9G4 H6Y N206D V222A
T13 sequence (whole entry): T12 sequence (whole entry) with H6Y, N206D, V222A
Summary of the method: as §1

[14] = system: T14, OR9G4 N206D V222A
T14 sequence (whole entry): T12 sequence (whole entry) with N206D, V222A
Summary of the method: as §1

[15] = system: T15, OR9G9
T15 sequence (whole entry): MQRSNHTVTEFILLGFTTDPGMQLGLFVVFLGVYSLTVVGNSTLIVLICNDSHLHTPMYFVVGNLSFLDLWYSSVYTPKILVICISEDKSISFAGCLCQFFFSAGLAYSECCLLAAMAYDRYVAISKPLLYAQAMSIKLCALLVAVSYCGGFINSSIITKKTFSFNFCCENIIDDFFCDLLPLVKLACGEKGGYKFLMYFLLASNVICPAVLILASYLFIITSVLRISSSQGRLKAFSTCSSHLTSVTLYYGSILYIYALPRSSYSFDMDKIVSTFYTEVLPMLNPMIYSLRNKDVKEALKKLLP
Summary of the method: as §1

[16] = target: T16, OR9I1 (Homo sapiens) (UniProt Q8NGQ6)
T16 sequence (whole entry): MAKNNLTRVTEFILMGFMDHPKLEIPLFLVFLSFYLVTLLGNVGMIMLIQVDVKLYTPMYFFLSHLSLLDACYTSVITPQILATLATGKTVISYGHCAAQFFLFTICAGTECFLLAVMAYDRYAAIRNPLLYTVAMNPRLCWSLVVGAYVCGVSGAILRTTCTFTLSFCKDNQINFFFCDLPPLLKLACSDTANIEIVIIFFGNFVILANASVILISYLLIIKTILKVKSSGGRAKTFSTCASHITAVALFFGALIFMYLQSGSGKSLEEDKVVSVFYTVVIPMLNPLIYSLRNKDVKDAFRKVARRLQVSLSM
Summary of the method: as §1

[17] = target: T17, OR9K2 (Homo sapiens) (UniProt Q8NGE7)
T17 sequence (whole entry): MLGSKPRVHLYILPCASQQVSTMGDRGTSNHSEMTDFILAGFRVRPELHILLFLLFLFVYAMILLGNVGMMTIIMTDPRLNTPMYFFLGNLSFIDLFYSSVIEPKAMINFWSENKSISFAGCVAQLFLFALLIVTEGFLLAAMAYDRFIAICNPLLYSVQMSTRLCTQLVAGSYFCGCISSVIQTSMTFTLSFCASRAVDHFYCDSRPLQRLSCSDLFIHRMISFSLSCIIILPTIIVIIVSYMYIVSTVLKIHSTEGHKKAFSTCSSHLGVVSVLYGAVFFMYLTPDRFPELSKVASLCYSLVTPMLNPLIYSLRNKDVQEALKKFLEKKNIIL
Summary of the method: as §1

[18] = system: T18, OR9K2 R207H
T18 sequence (whole entry): T17 sequence (whole entry) with R207H
Summary of the method: as §1

[19] = target: T19, OR8U8 (Homo sapiens) (UniProt P0C7N1)
T19 sequence (whole entry): T3 sequence (whole entry) with I109V, C112S
Summary of the method: as §1

[20] = target: T20, OR9G9 (Homo sapiens) (UniProt P0C7N8)
T20 sequence (whole entry): T15 sequence (whole entry) with G193C
Summary of the method: as §1

Measured: odorant receptor agonist call;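 also: active if original authors judged signal statistically different from baseline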

Cc1cnc(C)c(C)n1
inactive: [1] | [2] | [3] | [4] | [5] | [6] | [7] | [8] | [9] | [10] | [11] | [12] | [13] | [14] | [15] | [16] | [17] | [18]

CC1=C(O)C(=O)OC1C (configuration not stated)
inactive: [1] | [2] | [3] | [4] | [5] | [6] | [7] | [8] | [9] | [10] | [11] | [12] | [13] | [14] | [15] | [16] | [17] | [18]

CC(=O)c1c(C)c([N+](=O)[O-])c(C(C)(C)C)c([N+](=O)[O-])c1C
inactive: [1] | [2] | [19] | [5] | [8] | [10] | [11] | [12] | [20] | [16] | [17]

CCC1OC(=O)C(O)=C1C (configuration not stated)
inactive: [1] | [2] | [3] | [4] | [5] | [6] | [7] | [8] | [9] | [10] | [11] | [12] | [13] | [14] | [15] | [16] | [17] | [18]

CC1=C(O)C(=O)C(C)O1 (configuration not stated)
inactive: [1] | [2] | [3] | [4] | [5] | [6] | [7] | [8] | [9] | [10] | [11] | [12] | [13] | [14] | [15] | [16] | [17] | [18]

CCC1OC(C)=C(O)C1=O (configuration not stated)
inactive: [1] | [2] | [3] | [4] | [5] | [6] | [7] | [8] | [9] | [10] | [11] | [12] | [13] | [14] | [15] | [16] | [17] | [18]

CCCCC(S)C(C)CO (configuration not stated)
inactive: [1] | [2] | [19] | [5] | [8] | [10] | [11] | [12] | [20] | [16] | [17]

— the M2OR odorant receptor database
